SUMO1-SIM PPI – modulators of human SUMO1-mediated protein-protein interactions; P63165; inhibition, % at 20 µM; hit rate 0.33% among 360,000; SUMO1 binding to a labelled peptide, TR-FRET, 1 h; in the data active means inhibition above about 37%
Target sequence (P63165 whole entry, looked up): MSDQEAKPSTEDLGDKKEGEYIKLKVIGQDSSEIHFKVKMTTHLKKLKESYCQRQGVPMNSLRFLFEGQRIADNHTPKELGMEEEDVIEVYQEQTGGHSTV
Scp-1 inhibitor – Scp-1 (human) phosphatase inhibition; AID 493091; hit rate 0.88% among 340,000; Q9GZU7; Recombinant Scp1, phosphopeptide, malachite green phosphate absorbance; inhibition, % at 20 µM;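 active means inhibition above about 50% at 20 µM, limit read from the data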
Target sequence (Q9GZU7 76-261 limits assumed): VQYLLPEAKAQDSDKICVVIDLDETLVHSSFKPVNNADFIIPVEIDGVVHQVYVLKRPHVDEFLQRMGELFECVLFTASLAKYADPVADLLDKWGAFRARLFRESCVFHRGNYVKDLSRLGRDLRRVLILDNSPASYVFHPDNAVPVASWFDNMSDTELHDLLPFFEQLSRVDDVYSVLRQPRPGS
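Material – SCP-1 phosphatase catalytic domain, residues 76-261 · Buffer or medium – Acidic Tris acetate buffer with magnesium and detergent · Also added – Phospho 17-mer peptide substrate · Compound – single 20 µM dose, 1% DMSO · Times – 45 min room-temperature reaction, 5 min colour, 30 min stabiliser · Technique – Phosphate-binding colour reagent, absorbance read at 630 nm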
LMPTP block – blocks human LMPTP phosphatase; AID 651560; recombinant LMPTP-A, OMFP fluorogenic substrate, fluorescence intensity; P24666; inhibition, % at 20 µM; hit rate 0.22% among 360,000;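 active means compounds that cut the enzyme signal by at least half of the control window in the single-dose screen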
Target sequence (P24666 whole entry, looked up): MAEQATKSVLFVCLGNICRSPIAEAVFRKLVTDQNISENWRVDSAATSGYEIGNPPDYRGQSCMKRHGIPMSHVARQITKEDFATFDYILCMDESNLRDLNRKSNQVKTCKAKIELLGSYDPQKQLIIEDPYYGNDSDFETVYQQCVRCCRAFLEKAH
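test system = LMPTP-A | amount = 0.625 nM LMPTP-A final | reagent = fluorogenic phosphatase substrate OMFP at 400 µM final | incubation = 50 min at room temperature | benchmarks = no-enzyme low control, uninhibited high control | medium = Bis-Tris pH 6.0, DTT, detergent | signal = fluorescence intensity of OMFP turnover product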
DNMT1 block – blocks human DNA methyltransferase DNMT1; P26358; DNMT1 molecular beacon, Hinp1I cleavage, fluorescence; hit rate 0.83% among 360,000; inhibition (reported as % activation of signal), % at 10 µM; in the data active means inhibition above about 50%
STEP block – blocks human striatal-enriched tyrosine phosphatase. P54829. recombinant STEP, OMFP fluorogenic substrate, fluorescence. inhibition, % at 20 µM. hit rate 0.25% among 360,000;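 active means inhibition at 20 µM, scaled per plate between control wells, above about 37%, limit read from the data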
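System: isolated STEP enzyme; schedule: 20 min enzyme reaction at room temperature, protected from light; medium: Bis-Tris buffer pH 6.0, 2.5 mM DTT, 0.005% Tween 20; signal: fluorescence, 480/540 nm; dosing: single compound dose of 20 µM, 1% DMSO final; also added: OMFP substrate, 25 µM final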
Scp1 confirm – Scp-1 (human) inhibition, single-dose confirmed; shares compounds with Scp-1 inhibitor; recombinant SCP-1 catalytic domain, phosphate release, malachite green absorbance; inhibition, % at 20 µM; hit rate 61% among 2,500
MG interference – colorimetric interference in Scp-1 counter-screen; shares compounds with Scp-1 inhibitor; Colorimetric interference counterscreen, malachite green absorbance 630 nm; apparent inhibition (interference), % at 20 µM; 2,500 tested, under 10 active;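 further: compounds added after enzyme reaction finished so only phosphate colour detection is probed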
Scp1 DSF – binds human Scp-1, shifting its melting temperature; Recombinant SCP1, Sypro Orange thermal shift Tm; thermal shift relative to vanadate control, % at 40 µM; AID 540329; hit rate 25% among 1,500; shares compounds with Scp-1 inhibitor;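 active means substances whose mean melting-temperature shift, as a percentage of the reference inhibitor's shift, reaches about 5.3%, limit read from the data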
Of the large screens only hits and unclear results are named; the others gave an inactive call (follow-up assays come after a bar, where shown); ! = a repeat was not active. Compounds with a hit are over-represented: about 1.7% of the library has one in this group of screens.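 How the source made its calls, unless noted: active means inhibition of at least 30% at 20 µM; inactive means the rest.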

COC(CNC(=O)C(=O)NCC1OCCN1S(=O)(=O)c1ccccc1)OC (configuration not stated)	none
CC(C)NC(=O)c1cc2c(=O)n3ccccc3nc2s1	Scp-1 inhibitor 64 | Scp1 confirm inactive | MG interference inactive
COc1ccc(C(CNS(=O)(=O)c2ccc(NC(C)=O)c(OC)c2)N2CCCCC2)cc1 (configuration not stated)	Scp-1 inhibitor 50 | Scp1 confirm inactive | MG interference inactive
CCOC(=O)c1cnc2nc(NCc3ccc(OC)c(OC)c3)[nH]n2c1=O	Scp-1 inhibitor 53.7 | Scp1 confirm 31.4 | MG interference inactive | Scp1 DSF inactive
O=c1ccc2cc3c4c(c2o1)CCCN4CCC3	none
C[C@H](CO)N1C[C@H](C)[C@@H](CN(C)Cc2ccc(C(=O)O)cc2)Oc2c(NC(=O)c3ccncc3)cccc2C1=O	Scp-1 inhibitor 54.4 | Scp1 confirm inactive | MG interference inactive
CCCn1nnnc1NCc1ccc(N2CCCC2)cc1	none
COc1cc2c(C#N)c(N3CCN(C)CC3)nc(N)c2c(N)n1	none (no result: Scp-1 inhibitor)
Cc1ccccc1C(=O)N1CCC[C@H]1C(=O)N1CCC[C@H]1C(=O)NCc1ccccn1	none (no result: Scp-1 inhibitor, DNMT1 block, STEP block)
COc1ccc([N+](=O)[O-])cc1CSc1ccccn1	Scp-1 inhibitor 61.0 | Scp1 confirm inactive | MG interference inactive
COc1ccc(N2CCN(C(=O)Cc3ccc(S(=O)(=O)N4CCOCC4)s3)CC2)cc1	Scp-1 inhibitor 80.9 | Scp1 confirm 69.4 | MG interference inactive | Scp1 DSF inactive
O=C(Nc1nc(-c2ccco2)c(-c2ccco2)s1)C1CC(=O)N(c2ccc3c(c2)OCCO3)C1 (configuration not stated)	Scp-1 inhibitor 81.6, DNMT1 block 72.4 | Scp1 confirm 56.6 | MG interference inactive | Scp1 DSF 13.0
COc1cccc2cc(C(=O)NCc3ccco3)c(=Nc3ccc(C(=O)O)cc3)oc12	Scp-1 inhibitor 56 | Scp1 confirm 32 | MG interference inactive | Scp1 DSF inactive
O=C(CCN1C(=O)S/C(=C\c2ccc(Cl)cc2)C1=O)Nc1ccc(C(=O)O)cc1	Scp-1 inhibitor 80.0 | Scp1 confirm 72.1 | MG interference inactive | Scp1 DSF inactive
CN(C)S(=O)(=O)c1cccc(C(=O)OCC(=O)Nc2sccc2C(N)=O)c1	Scp-1 inhibitor 57 | Scp1 confirm inactive | MG interference inactive
COCCNC(=O)C1CCCN(C(=O)c2ccc(OC)c(F)c2)CC1 (configuration not stated)	none (no result: Scp-1 inhibitor)
CCOC(=O)/C=C1\CN(CCC(C)C)S(=O)(=O)c2ccccc21	Scp-1 inhibitor 59 | Scp1 confirm 31 | MG interference inactive | Scp1 DSF inactive
COc1cccc(C(=O)Nc2ccc(S(=O)(=O)NCc3ccco3)cc2)c1	none
CSc1nc(N)nc2c1ncn2CC(=O)N1CCN(Cc2c(C)cc(C)cc2C)CC1	none
O=C(O)CCN1C(=O)c2ccc(NC(=O)C(c3ccccc3)c3ccccc3)cc2C1=O	Scp-1 inhibitor 67 | Scp1 confirm inactive | MG interference inactive
COc1ccccc1CNC(=O)C1(C)CCN1C(=O)C1(c2ccccc2)CC1 (configuration not stated)	none (no result: Scp-1 inhibitor)
CC1=NC(C(F)(F)F)(C(F)(F)F)C(C#N)=C(C)N1	Scp-1 inhibitor 56 | Scp1 confirm inactive | MG interference inactive
O=C(NCc1ccon1)c1ccc(OC2CCN(CCc3ccccc3)CC2)cc1	none
CN(C(=S)NC(=O)c1ccc(F)cc1)C1CCCCC1	none
O=C(CCCC(=O)Nc1cccc(Br)c1)N/N=C/c1cc([N+](=O)[O-])ccc1O	Scp-1 inhibitor 55.9 | Scp1 confirm 67.0 | MG interference inactive | Scp1 DSF 7.4
C[C@@H]1CN([C@@H](C)CO)C(=O)CCCn2nncc2CO[C@H]1CN(C)Cc1ccccc1C(F)(F)F	none (no result: Scp-1 inhibitor)
O=[N+]([O-])c1ccccc1N/N=C\c1ccccc1Cl	none
CCCc1cc(=O)n2[nH]c(NCc3ccc(OC)c(OC)c3)nc2n1	none
CSCCC(N=CC1=C(O)CC(C)(C)CC1=O)C(=O)O (configuration not stated)	Scp-1 inhibitor 73.0 | Scp1 confirm inactive | MG interference inactive
CCn1cc(C(=O)NCc2ccco2)c(=O)c2cc(F)c(N3CCN(C(=O)c4ccco4)CC3)cc21	Scp-1 inhibitor 57.6 | Scp1 confirm 36.9 | MG interference inactive | Scp1 DSF inactive
O=C(OCc1ccc(F)cc1)c1cc(=O)c2ccccc2o1	none
COc1ccc(C)cc1S(=O)(=O)N(CC(=O)NC1CCCC1)c1ccc(F)cc1	none
O=C(O)Cc1ccc(S(=O)(=O)N2CCCC2)s1	Scp-1 inhibitor 93.3, DNMT1 block 67.0 | Scp1 confirm 57.6 | MG interference inactive | Scp1 DSF inactive
CCOC(=O)C1CCN(S(=O)(=O)c2ccc3c(c2)CCCN3C(C)=O)CC1	none
N#C/C(=C\c1ccc(OCc2ccc(Br)cc2)cc1)C(=O)Nc1cccc(C(=O)O)c1	SUMO1-SIM PPI 57.5, Scp-1 inhibitor 56.9, STEP block 41.1 | Scp1 confirm 59.5 | MG interference inactive | Scp1 DSF inactive
O=C(COC(=O)c1c(F)cccc1F)Nc1ccc(N2CCCCC2)cc1	none
CCOC(=O)/C=C1\CN(C(C)c2ccccc2)S(=O)(=O)c2ccccc21 (configuration not stated)	Scp-1 inhibitor 84 | Scp1 confirm 46 | MG interference inactive | Scp1 DSF inactive
CC1(C)C(=O)Nc2ccccc2N1C(=O)COc1ccccc1C#N	Scp-1 inhibitor 50 | Scp1 confirm 59 | MG interference inactive | Scp1 DSF inactive
Cn1c(NC(=O)CCC2CCCCC2)cc(=O)n(C)c1=O	none | Scp1 confirm inactive | MG interference inactive
Cc1cccc(C(=O)OCC(=O)Nc2ccccc2C(=O)NC2CC2)c1	none
O=C(NCC1CCCO1)c1ccc(COc2ccccc2)o1 (configuration not stated)	none
CC1(c2cccc(Br)c2)NC(=O)N(CC(=O)Nc2cccnc2Cl)C1=O (configuration not stated)	none
COc1ccc(S(=O)(=O)N2CCC(C(=O)NC3CCCCC3)CC2)cc1C	none
CC(=O)Nc1ccc(C2=NOC(C)(C)C(=O)N2Cc2cccc(C#N)c2)cc1	none (no result: Scp-1 inhibitor)
O=C(Nc1cccc([N+](=O)[O-])c1)Nc1cccc([N+](=O)[O-])c1	Scp-1 inhibitor 69.3 | Scp1 confirm 66.0 | MG interference inactive | Scp1 DSF 17.4

Screening results: PubChem, Sanford-Burnham Center for Chemical Genomics
